From ChEMBL document CHEMBL1145632, “Sulfamoyl benzamides as novel CB2 cannabinoid receptor ligands” (Bioorg Med Chem Lett, 2008)
The source made the active and inactive calls.

Assays:
Cannabinoid receptor 1 [1] = target: T1, Cannabinoid receptor 1 (Homo sapiens, UniProt P21554); test: Displacement of [3H]CP-55940 from human cloned CB1 receptor
Summary of the method: (§1)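 Competition binding of 0.2–0.6 nM [3H]CP55940 to membranes from cells expressing cloned human CB1 or CB2 receptors. Buffer: 50 mM Tris-HCl pH 7.0, 5.0 mM MgCl2, 1.0 mM EGTA, 1.0 mg/mL fatty-acid-free BSA. Incubation was 120 min at 30 °C for CB1 and 60 min at room temperature for CB2. Samples were filtered and counted by scintillation. Nonspecific binding was set with 10 µM WIN55212-2. Ratio is Ki CB1/Ki CB2.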

Cannabinoid receptor 2 [2] = target: T2, Cannabinoid receptor 2 (Homo sapiens, UniProt P34972); test: Displacement of [3H]CP-55940 from human cloned CB2 receptor; summary of the method: as §1
Homo sapiens [3] = species: Homo sapiens; test: Selectivity ratio of Ki for human cloned CB1 receptor to Ki for human cloned CB2 receptor; summary of the method: as §1
Cannabinoid receptor 1 [4] = target: T1, Cannabinoid receptor 1; test: Agonist activity at human cloned CB1 receptor by [35S]GTPgammaS binding assay; type: functional
Cannabinoid receptor 2 [5] = target: T2, Cannabinoid receptor 2; test: Agonist activity at human cloned CB2 receptor by [35S]GTP-gamma-S binding assay; type: functional
Summary of the method: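 Stimulation of [35S]GTPγS binding used 25 µg membrane protein from cells expressing cloned human CB2. Mix: 100–150 pM [35S]GTPγS, 150 mM NaCl, 45 mM MgCl2, 3 µM GDP, 0.4 mM DTT, 1.0 mM EGTA, 1 mg/mL fatty-acid-free BSA in 50 mM Tris-HCl pH 7.0. Incubation was 6 h at room temperature, read by scintillation. Stimulation over basal (no agonist) is expressed as % of 10 µM WIN55212-2.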

Homo sapiens [6] = species: Homo sapiens; test: Selectivity ratio of EC50 for human cloned CB1 receptor to EC50 for human cloned CB2 receptor
Rattus norvegicus [7] = test: Reversal of nerve injury-induced tactile allodynia in rat L5 spinal nerve ligation-induced nociception model at 3 mg/kg, ip; type: functional, organism-based; set-up: dose 3 mg/kg
Summary of the method: (§2)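 Rats with L5 spinal nerve ligation or hindpaw incision were dosed as stated. Read-out was paw-withdrawal threshold of the left hindpaw, reported as group mean ± SEM. Groups were compared by one-way ANOVA with protected t-test against the vehicle-treated surgery group.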

Rattus norvegicus [8] = test: Antiallodynic effect in rat hind paw incision-induced nociception model at 10 mg/kg, ip; type: functional, organism-based; set-up: dose 10 mg/kg; summary of the method: as §2
Rattus norvegicus [9] = test: Antiallodynic effect in rat hind paw incision-induced nociception model at 30 mg/kg, ip; type: functional, organism-based; set-up: dose 30 mg/kg
Rattus norvegicus [10] = test: Antiallodynic effect in rat hind paw incision-induced nociception model at 100 mg/kg, ip; type: functional, organism-based; set-up: dose 100 mg/kg
Rattus norvegicus [11] = test: Toxicity in rat assessed as behavioral side effects upto 10 mg/kg, ip; type: organism-based; set-up: dose 10 mg/kg, route intraperitoneal; conditions: in vivo
Rattus norvegicus [12] = test: Toxicity in rat assessed as induction of catalepsy at 6 mg/kg, ip; type: organism-based; set-up: dose 6 mg/kg, route intraperitoneal; conditions: in vivo
Rattus norvegicus [13] = test: Toxicity in rat assessed as induction of catalepsy at 10 mg/kg, ip; type: organism-based; set-up: dose 10 mg/kg, route intraperitoneal; conditions: in vivo
Rattus norvegicus [14] = test: Reversal of nerve injury-induced tactile allodynia in rat L5 spinal nerve ligation-induced nociception model at 60 mg/kg, ip; type: functional, organism-based; set-up: dose 60 mg/kg; summary of the method: as §2
Cannabinoid receptor 1 [15] = target: T1, Cannabinoid receptor 1; test: Displacement of [3H]CP-55940 from human cloned CB1 receptor at 10 uM
Rattus norvegicus [16] = test: Antiallodynic effect in rat hind paw incision-induced nociception model at 3 mg/kg, sc; type: functional, organism-based; set-up: dose 3 mg/kg; summary of the method: as §2

T2 sequence (P34972 whole entry): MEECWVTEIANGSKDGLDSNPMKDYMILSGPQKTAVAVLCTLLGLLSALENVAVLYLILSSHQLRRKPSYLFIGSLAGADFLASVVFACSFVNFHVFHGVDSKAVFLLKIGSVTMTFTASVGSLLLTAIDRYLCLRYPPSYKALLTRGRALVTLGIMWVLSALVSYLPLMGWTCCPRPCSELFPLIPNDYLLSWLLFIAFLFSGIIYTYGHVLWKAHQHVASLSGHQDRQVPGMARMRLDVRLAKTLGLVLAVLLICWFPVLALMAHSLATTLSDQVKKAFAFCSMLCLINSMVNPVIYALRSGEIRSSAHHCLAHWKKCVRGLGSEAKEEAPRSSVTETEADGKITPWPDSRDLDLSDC
T1 sequence (P21554 whole entry): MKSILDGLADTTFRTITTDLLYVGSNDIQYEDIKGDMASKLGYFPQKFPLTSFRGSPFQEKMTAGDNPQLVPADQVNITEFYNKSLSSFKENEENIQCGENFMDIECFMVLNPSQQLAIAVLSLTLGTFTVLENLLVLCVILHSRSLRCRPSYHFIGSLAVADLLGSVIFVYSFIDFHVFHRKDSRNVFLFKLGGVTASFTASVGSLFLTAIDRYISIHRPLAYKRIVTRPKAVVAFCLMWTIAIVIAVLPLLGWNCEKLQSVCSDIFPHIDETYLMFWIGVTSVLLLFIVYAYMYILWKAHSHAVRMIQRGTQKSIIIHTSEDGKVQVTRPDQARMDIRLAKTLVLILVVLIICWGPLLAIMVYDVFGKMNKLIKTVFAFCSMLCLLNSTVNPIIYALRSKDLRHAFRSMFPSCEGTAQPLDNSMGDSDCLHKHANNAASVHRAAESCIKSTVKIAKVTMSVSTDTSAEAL

Structure (SMILES): CC1(C)[C@H]2CC[C@](C)(C2)[C@@H]1NC(=O)c1ccc(Br)c(S(=O)(=O)N2CCCC2)c1
- Ki (Cannabinoid receptor 1 [1]): 110 nM
- Ki (Cannabinoid receptor 2 [2]): 9.4 nM
- Ratio Ki (Homo sapiens [3]): 12
- EC50 (Cannabinoid receptor 1 [4]): 220 nM
- EC50 (Cannabinoid receptor 2 [5]): 4.3 nM
- Ratio EC50 (Homo sapiens [6]): 51

Structure (SMILES): CC(C)(C)CNC(=O)c1ccc(Br)c(S(=O)(=O)N2CCOCC2)c1
- Ki (Cannabinoid receptor 1 [1]): 1300 nM
- Ki (Cannabinoid receptor 2 [2]): 450 nM
- Ratio Ki (Homo sapiens [3]): 3

Structure (SMILES): COc1cccc(CNC(=O)c2ccc(Br)c(S(=O)(=O)N3CCCCC3)c2)c1
- Ki (Cannabinoid receptor 1 [1]): 1400 nM
- Ki (Cannabinoid receptor 2 [2]): 200 nM
- Ratio Ki (Homo sapiens [3]): 7

Structure (SMILES): Cc1ccc(C(=O)NC23CC4CC(CC(C4)C2)C3)cc1S(=O)(=O)N1CCOCC1
- Ki (Cannabinoid receptor 1 [1]): 260 nM
- Ki (Cannabinoid receptor 2 [2]): 19 nM
- Ratio Ki (Homo sapiens [3]): 14
- EC50 (Cannabinoid receptor 1 [4]): 570 nM
- EC50 (Cannabinoid receptor 2 [5]): 48 nM
- Ratio EC50 (Homo sapiens [6]): 12

Structure (SMILES): Cc1ccc(C(=O)N[C@@H]2C(C)(C)[C@H]3CC[C@]2(C)C3)cc1S(=O)(=O)N1CCOCC1
- Ki (Cannabinoid receptor 1 [1]): 130 nM
- Ki (Cannabinoid receptor 2 [2]): 3.9 nM
- Ratio Ki (Homo sapiens [3]): 31
- EC50 (Cannabinoid receptor 1 [4]): 550 nM
- EC50 (Cannabinoid receptor 2 [5]): 4.6 nM
- Ratio EC50 (Homo sapiens [6]): 120
- Activity (Rattus norvegicus [7]): Active
- Activity (Rattus norvegicus [8]): Active
- Activity (Rattus norvegicus [9]): inactive
- Activity (Rattus norvegicus [10]): inactive
- Activity (Rattus norvegicus [11]): Non-toxic
- Activity (Rattus norvegicus [12]): Non-toxic
- Activity (Rattus norvegicus [13]): Non-toxic

Structure (SMILES): CC1(C)[C@H]2CC[C@](C)(C2)[C@@H]1NC(=O)c1ccc(Br)c(S(=O)(=O)N2CCOCC2)c1
- Ki (Cannabinoid receptor 1 [1]): 89 nM
- Ki (Cannabinoid receptor 2 [2]): 3.5 nM
- Ratio Ki (Homo sapiens [3]): 25
- EC50 (Cannabinoid receptor 1 [4]): 560 nM
- EC50 (Cannabinoid receptor 2 [5]): 8.8 nM
- Ratio EC50 (Homo sapiens [6]): 64

Structure (SMILES): NCC1(CC(=O)O)CCCCC1
- Activity (Rattus norvegicus [14]): Active

Structure (SMILES): Cc1ccc(C(=O)NC(C(C)(C)C)C(C)(C)C)cc1S(=O)(=O)N1CCOCC1
- Ki (Cannabinoid receptor 1 [1]): 310 nM
- Ki (Cannabinoid receptor 2 [2]): 34 nM
- Ratio Ki (Homo sapiens [3]): 9
- EC50 (Cannabinoid receptor 1 [4]): 920 nM
- EC50 (Cannabinoid receptor 2 [5]): 21 nM
- Ratio EC50 (Homo sapiens [6]): 44

Structure (SMILES): Cc1ccc(C(=O)N[C@H]2CC3CC[C@@]2(C)C3(C)C)cc1S(=O)(=O)N1CCOCC1
- Ki (Cannabinoid receptor 1 [1]): 50 nM
- Ki (Cannabinoid receptor 2 [2]): 8.1 nM
- Ratio Ki (Homo sapiens [3]): 7
- EC50 (Cannabinoid receptor 1 [4]): 210 nM
- EC50 (Cannabinoid receptor 2 [5]): 14 nM
- Ratio EC50 (Homo sapiens [6]): 15

Structure (SMILES): CC1(C)[C@H]2CC[C@](C)(C2)[C@@H]1NC(=O)c1ccc(Br)c(S(=O)(=O)N2CCCCC2)c1
- Ki (Cannabinoid receptor 1 [1]): 93 nM
- Ki (Cannabinoid receptor 2 [2]): 13 nM
- Ratio Ki (Homo sapiens [3]): 7
- EC50 (Cannabinoid receptor 1 [4]): 280 nM
- EC50 (Cannabinoid receptor 2 [5]): 6.6 nM
- Ratio EC50 (Homo sapiens [6]): 42

Structure (SMILES): Cc1ccc(C(=O)NC(C)C23CC4CC(CC(C4)C2)C3)cc1S(=O)(=O)N1CCOCC1 (stereo not drawn)
- Ki (Cannabinoid receptor 1 [1]): 77 nM
- Ki (Cannabinoid receptor 2 [2]): 6.3 nM
- Ratio Ki (Homo sapiens [3]): 5
- EC50 (Cannabinoid receptor 1 [4]): 290 nM
- EC50 (Cannabinoid receptor 2 [5]): 9.3 nM
- Ratio EC50 (Homo sapiens [6]): 31

Structure (SMILES): Cc1ccc(C(=O)NCC(C)(C)C)cc1S(=O)(=O)N1CCOCC1
- Ki (Cannabinoid receptor 1 [1]): > 1000 nM
- Ki (Cannabinoid receptor 2 [2]): 390 nM
- Ratio Ki (Homo sapiens [3]): > 3
- EC50 (Cannabinoid receptor 1 [4]): > 1000 nM
- EC50 (Cannabinoid receptor 2 [5]): 1800 nM

Structure (SMILES): CC(C)CNC(=O)c1ccc(Br)c(S(=O)(=O)N2CCCCC2)c1
- Ki (Cannabinoid receptor 1 [1]): > 1000 nM
- Ki (Cannabinoid receptor 2 [2]): 410 nM
- Ratio Ki (Homo sapiens [3]): > 2

Structure (SMILES): CN(Cc1ccccc1)S(=O)(=O)c1cc(C(=O)N[C@@H]2C(C)(C)[C@H]3CC[C@]2(C)C3)ccc1Br
- Ki (Cannabinoid receptor 1 [1]): > 1000 nM
- Ki (Cannabinoid receptor 2 [2]): 11 nM
- inhibition (Cannabinoid receptor 1 [15]): 33%
- Ratio Ki (Homo sapiens [3]): > 100

Structure (SMILES): O=C(NCc1ccccc1)c1ccc(Br)c(S(=O)(=O)N2CCCCC2)c1
- Ki (Cannabinoid receptor 1 [1]): 1100 nM
- Ki (Cannabinoid receptor 2 [2]): 360 nM
- Ratio Ki (Homo sapiens [3]): 3

Structure (SMILES): CC(C)CNC(=O)c1ccc(Br)c(S(=O)(=O)N(C)Cc2ccccc2)c1
- Ki (Cannabinoid receptor 1 [1]): > 1000 nM
- Ki (Cannabinoid receptor 2 [2]): 340 nM
- Ratio Ki (Homo sapiens [3]): > 3

Structure (SMILES): CN1CC[C@]23c4c5ccc(O)c4O[C@H]2[C@@H](O)C=C[C@H]3[C@H]1C5
- Activity (Rattus norvegicus [16]): Active

Structure (SMILES): Cc1ccc(C(=O)NC2C3CC4CC(C3)CC2C4)cc1S(=O)(=O)N1CCOCC1 (stereo not drawn)
- Ki (Cannabinoid receptor 1 [1]): 33 nM
- Ki (Cannabinoid receptor 2 [2]): 5.6 nM
- Ratio Ki (Homo sapiens [3]): 15
- EC50 (Cannabinoid receptor 1 [4]): 270 nM
- EC50 (Cannabinoid receptor 2 [5]): 12 nM
- Ratio EC50 (Homo sapiens [6]): 23

Structure (SMILES): Cc1ccc(C(=O)NC(C)C(C)(C)C)cc1S(=O)(=O)N1CCOCC1 (stereo not drawn)
- Ki (Cannabinoid receptor 1 [1]): 1300 nM
- Ki (Cannabinoid receptor 2 [2]): 180 nM
- Ratio Ki (Homo sapiens [3]): 9
- EC50 (Cannabinoid receptor 1 [4]): 2400 nM
- EC50 (Cannabinoid receptor 2 [5]): 125 nM
- Ratio EC50 (Homo sapiens [6]): 19

Structure (SMILES): Cc1ccc(C(=O)N[C@H]2C(C)(C)[C@H]3CC[C@]2(C)C3)cc1S(=O)(=O)N1CCOCC1
- Ki (Cannabinoid receptor 1 [1]): 540 nM
- Ki (Cannabinoid receptor 2 [2]): 48 nM
- Ratio Ki (Homo sapiens [3]): 11
- EC50 (Cannabinoid receptor 1 [4]): 880 nM
- EC50 (Cannabinoid receptor 2 [5]): 25 nM
- Ratio EC50 (Homo sapiens [6]): 35

Structure (SMILES): Cc1ccc(C(=O)NCC23CC4CC(CC(C4)C2)C3)cc1S(=O)(=O)N1CCOCC1
- Ki (Cannabinoid receptor 1 [1]): 91 nM
- Ki (Cannabinoid receptor 2 [2]): 10 nM
- Ratio Ki (Homo sapiens [3]): 9
- EC50 (Cannabinoid receptor 1 [4]): 210 nM
- EC50 (Cannabinoid receptor 2 [5]): 25 nM
- Ratio EC50 (Homo sapiens [6]): 8

Structure (SMILES): CC(C)(C)CNC(=O)c1ccc(Br)c(S(=O)(=O)N2CCCC2)c1
- Ki (Cannabinoid receptor 1 [1]): 2000 nM
- Ki (Cannabinoid receptor 2 [2]): 400 nM
- Ratio Ki (Homo sapiens [3]): 5

Structure (SMILES): CN(Cc1ccccc1)S(=O)(=O)c1cc(C(=O)NCC(C)(C)C)ccc1Br
- Ki (Cannabinoid receptor 1 [1]): > 1000 nM
- Ki (Cannabinoid receptor 2 [2]): 430 nM
- Ratio Ki (Homo sapiens [3]): > 2

Structure (SMILES): CC(C)(C)CNC(=O)c1ccc(Br)c(S(=O)(=O)N2CCCCC2)c1
- Ki (Cannabinoid receptor 1 [1]): 1300 nM
- Ki (Cannabinoid receptor 2 [2]): 100 nM
- Ratio Ki (Homo sapiens [3]): 13

Structure (SMILES): Cc1ccc(C(=O)NC2C(C)CCCC2C)cc1S(=O)(=O)N1CCOCC1 (stereo not drawn)
- Ki (Cannabinoid receptor 1 [1]): 470 nM
- Ki (Cannabinoid receptor 2 [2]): 92 nM
- Ratio Ki (Homo sapiens [3]): 5
- EC50 (Cannabinoid receptor 1 [4]): 540 nM
- EC50 (Cannabinoid receptor 2 [5]): 44 nM
- Ratio EC50 (Homo sapiens [6]): 12

Structure (SMILES): O=C(NCc1cccnc1)c1ccc(Br)c(S(=O)(=O)N2CCCCC2)c1
- Ki (Cannabinoid receptor 1 [1]): 1800 nM
- Ki (Cannabinoid receptor 2 [2]): 320 nM
- Ratio Ki (Homo sapiens [3]): 5
